Measurements: ChEMBL document CHEMBL2321699, “Discovery of O-Alkylamino Tethered Niclosamide Derivatives as Potent and Orally Bioavailable Anticancer Agents” (ACS Med Chem Lett, 2013)
In brackets after ≈: the same amount, converted by molar mass. Activity calls are given as the source filed them. The calls are words filed in the database; no cut-off is given here.

How the values were obtained:
MCF7 = assay: Cytotoxicity against human ER positive MCF7 cells after 72 hrs by MTS assay; assay type: functional, cell-based; conditions: MCF7, 72 h
Summary of the method: (§1)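 Cell proliferation of MCF-7, MDA-MB-231, AsPC1 and Panc-1 measured by MTS assay; IC50 in μM.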

MDA-MB-231 [1] = assay: Cytotoxicity against human ER negative MDA-MB-231 cells after 72 hrs by MTS assay; assay type: functional, cell-based; conditions: MDA-MB-231, 72 h; summary of the method: as §1
PANC-1 = assay: Cytotoxicity against human PANC1 cells after 72 hrs by MTS assay; assay type: functional, cell-based; conditions: PANC-1, 72 h; summary of the method: as §1
ASPC1 = assay: Cytotoxicity against human AsPC1 cells after 72 hrs by MTS assay; assay type: functional, cell-based; conditions: ASPC1, 72 h; summary of the method: as §1
MDA-MB-231 [2] = assay: Antiproliferative activity against human ER negative MDA-MB-231 cells at 1 to 10 uM after 48 hrs by light microscopic analysis; assay type: functional, cell-based
Summary of the method: (§2)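 MDA-MB-231 cells treated 48 h at 1, 5 and 10 μM; cell morphology, growth and apoptotic features examined under light microscopy.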

MDA-MB-231 [3] = assay: Induction of apoptosis in human ER negative MDA-MB-231 cells at 1 to 10 uM after 48 hrs by light microscopic analysis; assay type: functional, cell-based; summary of the method: as §2
MDA-MB-231 [4] = assay: Induction of morphological changes in human ER negative MDA-MB-231 cells at 1 to 10 uM after 48 hrs by light microscopic analysis; assay type: functional, cell-based; summary of the method: as §2
[5] = biological target: Signal transducer and activator of transcription 3 (Homo sapiens) (UniProt P40763); assay: Inhibition of STAT3 promoter activity in human ER negative MDA-MB-231 cells after 24 hrs by dual luciferase reporter assay; assay type: cell-based
Sequence of Signal transducer and activator of transcription 3 (Homo sapiens) (P40763 whole entry): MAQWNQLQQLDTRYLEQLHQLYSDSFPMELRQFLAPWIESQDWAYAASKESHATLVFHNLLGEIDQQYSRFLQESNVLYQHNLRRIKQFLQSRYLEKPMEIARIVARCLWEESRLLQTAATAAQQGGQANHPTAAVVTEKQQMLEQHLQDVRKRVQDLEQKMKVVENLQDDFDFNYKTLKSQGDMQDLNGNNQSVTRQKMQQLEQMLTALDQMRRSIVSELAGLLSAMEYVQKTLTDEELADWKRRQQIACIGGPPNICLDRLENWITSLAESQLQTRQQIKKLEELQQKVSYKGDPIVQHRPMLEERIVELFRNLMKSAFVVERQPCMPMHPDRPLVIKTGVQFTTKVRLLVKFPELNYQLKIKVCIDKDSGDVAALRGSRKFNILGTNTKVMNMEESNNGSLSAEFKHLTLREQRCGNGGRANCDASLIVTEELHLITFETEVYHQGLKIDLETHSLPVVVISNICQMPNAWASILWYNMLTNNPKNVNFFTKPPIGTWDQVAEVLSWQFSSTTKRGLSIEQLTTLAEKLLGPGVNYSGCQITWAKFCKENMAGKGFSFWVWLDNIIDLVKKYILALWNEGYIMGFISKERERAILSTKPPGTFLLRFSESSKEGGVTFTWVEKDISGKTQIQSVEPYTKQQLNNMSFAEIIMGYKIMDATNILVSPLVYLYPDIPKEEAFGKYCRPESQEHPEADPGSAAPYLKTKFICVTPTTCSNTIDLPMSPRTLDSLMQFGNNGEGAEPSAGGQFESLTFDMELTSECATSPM
Summary of the method: (§3)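 MDA-MB-231 cells pretreated 24 h at various concentrations, then transiently transfected with pSTAT3-Luc vector; STAT3 promoter activity by dual luciferase reporter assay, expressed relative to control.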

[6] = Solubility of the compound in water; assay type: physicochemical
MDA-MB-231 [7] = assay: Antitumor activity against human ER negative MDA-MB-231 cells xenografted in nude mouse assessed as inhibition of tumor growth at 12.5 mg/kg, ip qd for 5 days; assay type: functional, organism-based; design: dose 12.5 mg/kg
Summary of the method: (§4)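 MDA-MB-231 xenografts in mice; tumor growth followed after intraperitoneal or oral dosing, doses as listed per line.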

MDA-MB-231 [8] = assay: Induction of apoptosis in human ER negative MDA-MB-231 cells assessed as cleavage of caspase-3 after 48 hrs; assay type: functional, cell-based
MDA-MB-231 [9] = assay: Antitumor activity against human ER negative MDA-MB-231 cells xenografted in nude mouse assessed as inhibition of tumor growth at 75 mg/kg, po qd for 5 days; assay type: functional, organism-based; design: dose 75 mg/kg; summary of the method: as §4
[10] = biological target: Signal transducer and activator of transcription 3 (Homo sapiens) (UniProt P40763); assay: Inhibition of STAT3 in human ER negative MDA-MB-231 cells assessed as reduction of phosphorylated STAT3 at Tyr-705 level at 1 to 10 uM after 24 hrs by Western blot analysis; assay type: cell-based
Summary of the method: (§5)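 MDA-MB-231 cells treated with a series of doses for 24 h; total STAT3 and Tyr-705-phosphorylated STAT3 detected by Western blot.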

[11] = biological target: Signal transducer and activator of transcription 3 (Homo sapiens) (UniProt P40763); assay: Inhibition of STAT3 promoter activity in human ER negative MDA-MB-231 cells at 10 uM after 24 hrs by dual luciferase reporter assay; assay type: cell-based; summary of the method: as §3
[12] = biological target: Signal transducer and activator of transcription 3 (Homo sapiens) (UniProt P40763); assay: Inhibition of STAT3 in human ER negative MDA-MB-231 cells assessed as reduction of total STAT3 level at 1 to 10 uM after 24 hrs by Western blot analysis; assay type: cell-based; summary of the method: as §5
[13] = biological target: Signal transducer and activator of transcription 3 (Homo sapiens) (UniProt P40763); assay: Inhibition of STAT3 promoter activity in human ER negative MDA-MB-231 cells at 20 uM after 24 hrs by dual luciferase reporter assay; assay type: cell-based; summary of the method: as §3
MDA-MB-231 [14] = assay: Antiproliferative activity against human ER negative MDA-MB-231 cells at 10 to 20 uM after 24 hrs by MTT assay; assay type: functional, cell-based
Summary of the method: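 MDA-MB-231 cells exposed 24 h; proliferation read by MTT assay.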

MDA-MB-231 [15] = assay: Antitumor activity against human ER negative MDA-MB-231 cells xenografted in nude mouse assessed as inhibition of tumor growth at 7.5 mg/kg, ip qd for 5 days; assay type: functional, organism-based; design: dose 7.5 mg/kg; summary of the method: as §4
MDA-MB-231 [16] = assay: Induction of apoptosis in human ER negative MDA-MB-231 cells assessed as down regulation of cycline D1 at 1 to 10 uM after 48 hrs; assay type: functional, cell-based
MDA-MB-231 [17] = assay: Antitumor activity against human ER negative MDA-MB-231 cells xenografted in nude mouse assessed as inhibition of tumor growth at 25 mg/kg, po qd for 5 days; assay type: functional, organism-based; design: dose 25 mg/kg; summary of the method: as §4
MDA-MB-231 [18] = assay: Induction of apoptosis in human ER negative MDA-MB-231 cells using annexin-V staining at 1 to 10 uM after 48 hrs by flow cytometry; assay type: functional, cell-based
Summary of the method: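 Apoptosis in MDA-MB-231 cells measured by annexin V staining with flow cytometry across a dose range.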

MDA-MB-231 [19] = assay: Induction of apoptosis in human ER negative MDA-MB-231 cells assessed as cleavage of caspase-3 at 1 to 10 uM after 48 hrs; assay type: functional, cell-based

Row | Structure (SMILES) | IC50 (MCF7) | IC50 (MDA-MB-231 [1]) | IC50 (PANC-1) | IC50 (ASPC1) | other results
1 | NCCCCOc1ccc(Cl)cc1C(=O)Nc1ccc([N+](=O)[O-])cc1Cl | 3.7 µM | 2.37 µM | > 10 µM | 7.4 µM | 
2 | O=C(Nc1ccc([N+](=O)[O-])cc1Cl)c1cc(Cl)ccc1OC1CCNCC1 [listing 1 of 2 here] |  |  |  |  | Activity (MDA-MB-231 [2]): Active; Activity (MDA-MB-231 [3]): Active; Activity (MDA-MB-231 [4]): Active
3 | O=C(Nc1ccc([N+](=O)[O-])cc1Cl)c1cc(Cl)ccc1O [NICLOSAMIDE] | 1.06 µM | 0.79 µM | 1.73 µM | 1.47 µM | Activity (MDA-MB-231 [2]): Active; Activity [5]: Active; solubility ([6]; water, read-out: solubility): 0.23 µg/mL (≈ 0.703 µM); TGI (MDA-MB-231 [7]): Active; Activity (MDA-MB-231 [8]): Dose-dependent effect; TGI (MDA-MB-231 [9]): Active; Activity (MDA-MB-231 [3]): Active; inhibition [10]: Active; inhibition [11]: Active; inhibition [12]: Active; inhibition [13]: Active; Activity (MDA-MB-231 [4]): Active; Activity (MDA-MB-231 [14]): Active
4 | CN1CCN(CCOc2ccc(Cl)cc2C(=O)Nc2ccc([N+](=O)[O-])cc2Cl)CC1 | > 10 µM | > 10 µM |  |  | 
5 | CN1CCC(Oc2ccc(Cl)cc2C(=O)Nc2ccc([N+](=O)[O-])cc2Cl)CC1 | 4.11 µM | 2.69 µM | > 10 µM | 3.51 µM | 
6 | Cl.O=C(Nc1ccc([N+](=O)[O-])cc1Cl)c1cc(Cl)ccc1OC1CCNCC1 |  |  |  |  | solubility ([6]; buffer): 248 µg/mL
7 | NCCCOc1ccc(Cl)cc1C(=O)Nc1ccc([N+](=O)[O-])cc1Cl | 3.11 µM | 2.61 µM | 3.11 µM | 4.2 µM | 
8 | NCCCCCOc1ccc(Cl)cc1C(=O)Nc1ccc([N+](=O)[O-])cc1Cl | 3.49 µM | 3.1 µM | 4.67 µM | 2.08 µM | 
9 | CN(C)CCOc1ccc(Cl)cc1C(=O)Nc1ccc([N+](=O)[O-])cc1Cl | > 10 µM | > 10 µM |  |  | 
10 | O=C(Nc1ccc([N+](=O)[O-])cc1Cl)c1cc(Cl)ccc1OCCN1CCNCC1 | 12.4 µM | 8.7 µM |  |  | 
11 | CC(=O)Nc1ccc(NC(=O)c2cc(Cl)ccc2OC2CCNCC2)c(Cl)c1 | > 10 µM | 5.87 µM |  |  | 
12 | NCCOCCOc1ccc(Cl)cc1C(=O)Nc1ccc([N+](=O)[O-])cc1Cl | 9.37 µM | 5.3 µM | > 10 µM | > 10 µM | 
13 | O=C(Nc1ccc([N+](=O)[O-])cc1Cl)c1cc(Cl)ccc1OC1CCNCC1 [listing 2 of 2 here] | 0.25 µM | 0.29 µM | 0.54 µM | 2.76 µM | 
14 | NCCOc1ccc(Cl)cc1C(=O)Nc1ccc([N+](=O)[O-])cc1Cl | 0.91 µM | 1.64 µM | 1.08 µM | 1.9 µM | TGI (MDA-MB-231 [15]): Active; Activity (MDA-MB-231 [2]): Active; Activity (MDA-MB-231 [16]): Active; Activity [5]: Active; inhibition [5]: Dose-dependent effect; TGI (MDA-MB-231 [17]): Active; Activity (MDA-MB-231 [8]): Dose-dependent effect; Activity (MDA-MB-231 [3]): Active; Activity (MDA-MB-231 [18]): Active; inhibition [10]: Active; inhibition [11]: 32%; inhibition [12]: Active; inhibition [13]: 62%; Activity (MDA-MB-231 [4]): Active; Activity (MDA-MB-231 [14]): Active; Activity (MDA-MB-231 [19]): Active
15 | CS(=O)(=O)Nc1ccc(NC(=O)c2cc(Cl)ccc2OC2CCNCC2)c(Cl)c1 | > 10 µM | > 10 µM |  |  | 
16 | O=C(Nc1ccc([N+](=O)[O-])cc1Cl)c1cc(Cl)ccc1OCCF | > 10 µM | > 10 µM |  |  | 
17 | O=C(Nc1ccc([N+](=O)[O-])cc1Cl)c1cc(Cl)ccc1OCCN1CCCCC1 | > 10 µM | > 10 µM |  |  | 
18 | O=C(Nc1ccc([N+](=O)[O-])cc1Cl)c1cc(Cl)ccc1OCCN1CCOCC1 | 9.87 µM | 18 µM | > 10 µM | 72.2 µM | 
